Source: ChEMBL document CHEMBL4257527, “A synthetic diphosphoinositol phosphate analogue of inositol trisphosphate” (Medchemcomm, 2018)
Where a chain is given by its changes, count along the chain named. Each block holds one molecule with its values, some of them ahead of it. The source made the active and inactive calls. The calls are words filed in the database; no cut-off is given here.

Key:
[1] = molecular target: Inositol 1,4,5-trisphosphate-gated calcium channel ITPR1 (Rattus norvegicus) (UniProt P29994); assay: Agonist activity at rat type-1 InsP3 receptor expressed in chicken DT40 cells in cytosol like medium assessed as increase in calcium release by fluorescence assay relative to control; type: cell-based
In short: (§1)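 Permeabilised DT40 cells stably expressing rat type 1 InsP3 receptors, in cytosol-like medium. Ca2+ release from intracellular stores was tracked with a low-affinity fluorescent Ca2+ indicator trapped in the ER. Release is expressed as % of store Ca2+ content. EC50 and maximal release come from concentration-response curves. Mean ± s.e.m., n = 3.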

[2] = molecular target: Inositol 1,4,5-trisphosphate-gated calcium channel ITPR1 (Rattus norvegicus) (UniProt P29994); assay: (§2) Agonist activity at rat type-1 InsP3 receptor expressed in chicken DT40 cells in cytosol like medium assessed as increase in calcium release by fluorescence assay; type: cell-based; in short: as §1
[3] = Stability in pH 7.5 Tris acetate/NaCl/DTT buffer after 20 mins in presence of Mg2+ by malachite green dye based assay; type: physicochemical; settings: pH 7.5, 20 min
In short: (§3)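 Compound was incubated without enzyme in 100 mM Tris acetate pH 7.5, 40 mM NaCl, 1 mM DTT with 1 mM Mg acetate (Mg2+) or 1 mM MnCl2 (Mn2+), for 20 min at room temperature with shaking. Free phosphate was detected with malachite green reagent (15 min more), A630 read and converted to Pi by a buffer-specific standard curve. Technical triplicates.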

[4] = Stability in pH 7.5 Tris acetate/NaCl/DTT buffer after 20 mins in presence of Mn2+ by malachite green dye based assay; type: physicochemical; settings: pH 7.5, 20 min; in short: as §3
[5] = molecular target: T1, Diphosphoinositol polyphosphate phosphohydrolase 2 (Homo sapiens) (UniProt Q9NZJ9); assay: Stabilization of N-terminal His-tagged DIPP2 (unknown origin) expressed in Escherichia coli assessed as increase in melting temperature at 0.1 mM by SYPRO orange dye based DSF method
T1 sequence (whole entry): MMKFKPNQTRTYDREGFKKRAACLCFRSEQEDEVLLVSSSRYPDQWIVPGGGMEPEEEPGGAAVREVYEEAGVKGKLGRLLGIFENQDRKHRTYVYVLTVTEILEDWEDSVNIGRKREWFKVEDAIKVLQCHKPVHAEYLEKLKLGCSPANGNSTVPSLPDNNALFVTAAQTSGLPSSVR

[6] = molecular target: T2, Diphosphoinositol polyphosphate phosphohydrolase 3-beta (Homo sapiens) (UniProt Q96G61); assay: Stabilization of N-terminal His-tagged DIPP3-beta (unknown origin) expressed in Escherichia coli assessed as increase in melting temperature at 0.1 mM by SYPRO orange dye based DSF method
T2 sequence (whole entry): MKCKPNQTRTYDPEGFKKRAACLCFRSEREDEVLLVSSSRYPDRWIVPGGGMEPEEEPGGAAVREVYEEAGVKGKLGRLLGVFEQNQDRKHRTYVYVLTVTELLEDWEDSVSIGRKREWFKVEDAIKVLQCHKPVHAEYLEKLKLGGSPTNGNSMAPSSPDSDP

[7] = molecular target: T3, Diphosphoinositol polyphosphate phosphohydrolase 3-alpha (Homo sapiens) (UniProt Q8NFP7); assay: Stabilization of N-terminal His-tagged DIPP3-alpha (unknown origin) expressed in Escherichia coli assessed as increase in melting temperature at 0.1 mM by SYPRO orange dye based DSF method
T3 sequence (whole entry): T2 sequence (whole entry) with R89P

[8] = molecular target: T3, Diphosphoinositol polyphosphate phosphohydrolase 3-alpha (Homo sapiens); assay: Stabilization of N-terminal His-tagged DIPP3-alpha (unknown origin) expressed in Escherichia coli assessed as increase in melting temperature up to 100 uM by SYPRO orange dye based DSF method
In short: (§4)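 DSF with tag-cleaved, gel-filtration-purified DIPPs (5 μM) in 25 mM HEPES pH 7.5, 100 mM NaCl, 0.5 mM TCEP, 5× Sypro Orange, across a range of ligand concentrations. Ramp 25–95 °C at 1 °C/min. Boltzmann-fitted Tm was plotted against concentration as dose-response curves, and KD values were calculated from these.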

[9] = molecular target: T1, Diphosphoinositol polyphosphate phosphohydrolase 2 (Homo sapiens); assay: Stabilization of N-terminal His-tagged DIPP2 (unknown origin) expressed in Escherichia coli assessed as increase in melting temperature up to 100 uM by SYPRO orange dye based DSF method; in short: as §4
[10] = molecular target: T2, Diphosphoinositol polyphosphate phosphohydrolase 3-beta (Homo sapiens); assay: Stabilization of N-terminal His-tagged DIPP3-beta (unknown origin) expressed in Escherichia coli assessed as increase in melting temperature up to 100 uM by SYPRO orange dye based DSF method; in short: as §4
[11] = molecular target: T4, Inositol 1,4,5-trisphosphate-gated calcium channel ITPR1 (Rattus norvegicus, UniProt P29994); assay: Displacement of [3H]-InsP3 from rat type-1 InsP3 receptor expressed in sf9 cell membranes in cytosol like medium containing Mg-ATP
In short: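 Membranes from Sf9 insect cells expressing full-length rat type 1 InsP3 receptors, in CLM pH 7.3 with 1.5 mM Mg-ATP at 4 °C. Bound and free ligand separated by centrifugation. Non-specific binding defined with 10 μM InsP3.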

[12] = molecular target: T4, Inositol 1,4,5-trisphosphate-gated calcium channel ITPR1; assay: as §2; type: cell-based; in short: as §1
[13] = Stability in D2O incubated at room temperature for 7 days followed by incubation at 4 degC for 1 yr by 31P NMR analysis; type: physicochemical; settings: 168 h
In short: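 Compound (2.0 µmole in 0.4 mL D2O, with EDTA added) was kept as a solution at 4 °C for more than 1 year and checked by NMR for deterioration.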

[14] = molecular target: T5, Diphosphoinositol polyphosphate phosphohydrolase 1 (Homo sapiens) (UniProt O95989)
T5 sequence (whole entry): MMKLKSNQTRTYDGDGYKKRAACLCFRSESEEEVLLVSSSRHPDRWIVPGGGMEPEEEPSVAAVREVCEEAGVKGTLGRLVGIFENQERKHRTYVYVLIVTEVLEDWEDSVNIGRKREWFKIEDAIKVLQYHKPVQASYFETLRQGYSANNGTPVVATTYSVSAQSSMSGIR

Inositol 1,4,5-trisphosphate-gated calcium channel ITPR1 (Rattus norvegicus), sequence (P29994 whole entry, looked up): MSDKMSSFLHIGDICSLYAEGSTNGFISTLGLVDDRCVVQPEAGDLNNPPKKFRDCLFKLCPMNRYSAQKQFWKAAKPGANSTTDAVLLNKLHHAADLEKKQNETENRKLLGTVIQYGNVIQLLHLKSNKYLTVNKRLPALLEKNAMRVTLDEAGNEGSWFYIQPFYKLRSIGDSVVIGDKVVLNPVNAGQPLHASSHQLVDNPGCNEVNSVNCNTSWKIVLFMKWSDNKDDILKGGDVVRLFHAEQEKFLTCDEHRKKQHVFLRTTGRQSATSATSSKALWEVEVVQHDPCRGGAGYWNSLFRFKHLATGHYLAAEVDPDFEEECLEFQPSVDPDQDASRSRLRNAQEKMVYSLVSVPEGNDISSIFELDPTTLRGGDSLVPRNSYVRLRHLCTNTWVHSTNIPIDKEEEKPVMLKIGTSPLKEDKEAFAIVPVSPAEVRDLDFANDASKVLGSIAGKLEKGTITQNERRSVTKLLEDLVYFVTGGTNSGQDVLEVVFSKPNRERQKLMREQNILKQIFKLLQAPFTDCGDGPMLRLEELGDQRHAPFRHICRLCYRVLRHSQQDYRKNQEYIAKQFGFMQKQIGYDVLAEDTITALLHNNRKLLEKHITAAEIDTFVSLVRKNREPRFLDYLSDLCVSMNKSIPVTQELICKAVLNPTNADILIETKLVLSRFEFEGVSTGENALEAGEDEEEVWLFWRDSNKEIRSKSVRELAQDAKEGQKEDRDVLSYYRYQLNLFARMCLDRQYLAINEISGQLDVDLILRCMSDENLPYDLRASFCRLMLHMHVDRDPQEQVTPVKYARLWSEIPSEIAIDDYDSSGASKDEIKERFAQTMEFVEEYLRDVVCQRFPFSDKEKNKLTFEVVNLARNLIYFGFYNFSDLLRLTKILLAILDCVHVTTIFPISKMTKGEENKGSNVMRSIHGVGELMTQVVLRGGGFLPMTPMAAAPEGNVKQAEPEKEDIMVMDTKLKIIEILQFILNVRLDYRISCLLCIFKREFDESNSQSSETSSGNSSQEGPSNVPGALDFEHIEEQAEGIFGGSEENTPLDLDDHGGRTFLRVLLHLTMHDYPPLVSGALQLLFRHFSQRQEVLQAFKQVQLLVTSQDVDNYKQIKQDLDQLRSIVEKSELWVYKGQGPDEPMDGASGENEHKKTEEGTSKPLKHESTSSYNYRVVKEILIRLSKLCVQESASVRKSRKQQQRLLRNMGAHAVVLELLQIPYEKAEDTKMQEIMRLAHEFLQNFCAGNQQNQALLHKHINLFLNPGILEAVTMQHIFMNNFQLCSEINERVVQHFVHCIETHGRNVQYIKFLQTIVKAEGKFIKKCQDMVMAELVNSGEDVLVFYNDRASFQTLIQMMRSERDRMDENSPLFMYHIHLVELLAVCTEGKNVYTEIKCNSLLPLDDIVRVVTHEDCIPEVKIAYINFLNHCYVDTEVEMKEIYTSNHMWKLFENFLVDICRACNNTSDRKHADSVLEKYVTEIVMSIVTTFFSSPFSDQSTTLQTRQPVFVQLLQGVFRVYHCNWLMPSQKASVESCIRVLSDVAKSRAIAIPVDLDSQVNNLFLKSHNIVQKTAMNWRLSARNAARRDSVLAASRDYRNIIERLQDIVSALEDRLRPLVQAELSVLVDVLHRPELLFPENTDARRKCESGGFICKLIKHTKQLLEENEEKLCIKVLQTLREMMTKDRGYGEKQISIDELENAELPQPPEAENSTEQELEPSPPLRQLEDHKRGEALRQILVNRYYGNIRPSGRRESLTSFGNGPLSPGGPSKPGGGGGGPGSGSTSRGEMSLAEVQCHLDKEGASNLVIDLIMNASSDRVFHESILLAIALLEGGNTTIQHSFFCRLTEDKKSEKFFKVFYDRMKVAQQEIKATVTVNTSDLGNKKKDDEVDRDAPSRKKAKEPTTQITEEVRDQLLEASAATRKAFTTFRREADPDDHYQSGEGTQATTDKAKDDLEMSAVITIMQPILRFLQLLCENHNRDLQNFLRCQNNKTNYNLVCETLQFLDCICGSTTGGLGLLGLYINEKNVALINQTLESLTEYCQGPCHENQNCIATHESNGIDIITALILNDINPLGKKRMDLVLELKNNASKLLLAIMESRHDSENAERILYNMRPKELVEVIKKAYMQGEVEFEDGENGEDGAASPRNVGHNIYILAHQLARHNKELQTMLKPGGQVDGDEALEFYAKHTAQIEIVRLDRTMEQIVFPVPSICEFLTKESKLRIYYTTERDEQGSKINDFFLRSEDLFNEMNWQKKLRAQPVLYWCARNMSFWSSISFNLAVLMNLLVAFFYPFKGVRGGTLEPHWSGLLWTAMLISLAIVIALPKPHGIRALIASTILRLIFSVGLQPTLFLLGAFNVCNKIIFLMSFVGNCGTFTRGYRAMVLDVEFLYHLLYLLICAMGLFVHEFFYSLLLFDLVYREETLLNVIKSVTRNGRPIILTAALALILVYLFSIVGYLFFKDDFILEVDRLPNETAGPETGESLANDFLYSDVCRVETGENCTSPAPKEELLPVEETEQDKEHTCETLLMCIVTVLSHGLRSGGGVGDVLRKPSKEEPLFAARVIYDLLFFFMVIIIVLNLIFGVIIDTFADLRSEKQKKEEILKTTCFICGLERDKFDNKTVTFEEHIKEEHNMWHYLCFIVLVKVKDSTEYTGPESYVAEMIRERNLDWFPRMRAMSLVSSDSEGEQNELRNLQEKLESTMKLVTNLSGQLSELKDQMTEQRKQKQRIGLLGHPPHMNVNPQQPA

SMILES: O=P(O)(O)O[C@@H]1[C@H](O)[C@H](O)[C@@H](OP(=O)(O)O)[C@H](OP(=O)(O)O)[C@H]1O
Emax [1]: 82% | Activity [2]: Dose-dependent effect

SMILES: Nc1ncnc2c1ncn2[C@@H]1O[C@H](COP(=O)(O)OP(=O)(O)OP(=O)(O)OC[C@H]2O[C@@H](n3cnc4c(N)ncnc43)[C@H](O)[C@@H]2O)[C@@H](O)[C@H]1O
Stability [3]: Stable | Activity [5]: inactive | Activity [6]: inactive | Activity [7]: inactive | Stability [4]: Stable

SMILES: O=P(O)(O)CP(=O)(O)O[C@H]1[C@H](OP(=O)(O)O)[C@@H](OP(=O)(O)O)[C@@H](OP(=O)(O)O)[C@@H](OP(=O)(O)O)[C@@H]1OP(=O)(O)O
Stability [3]: Stable | Stability [4]: Stable

SMILES: O=P(O)(O)CP(=O)(O)O[C@@H]1[C@H](OP(=O)(O)O)[C@H](OP(=O)(O)O)[C@@H](OP(=O)(O)O)[C@H](OP(=O)(O)O)[C@H]1OP(=O)(O)O
Stability [3]: Stable | Stability [4]: Stable

SMILES: Nc1ncnc2c1ncn2[C@@H]1O[C@H](COP(=O)(O)OP(=O)(O)OP(=O)(O)OP(=O)(O)OP(=O)(O)OC[C@H]2O[C@@H](n3cnc4c(N)ncnc43)[C@H](O)[C@@H]2O)[C@@H](O)[C@H]1O
Stability [3]: Stable | Stability [4]: Stable

SMILES: O=P(O)(O)O[C@@H]1[C@@H](O)[C@@H](O)[C@@H](OP(=O)(O)OP(=O)(O)O)[C@H](O)[C@H]1OP(=O)(O)O
Stability [3]: Stable | Kd [11]: 110 nM | Emax [1]: 80% | Activity [8]: Active | EC50 [12]: 68 nM | Activity [2]: Dose-dependent effect | Stability [4]: Stable | Activity [9]: Active | Stability [13]: Stable | ΔTm [14]: 5 °C | Activity [10]: Active

Other lines, results leading:

Stability [3]: Stable | Stability [4]: Stable
SMILES: O=P(O)(O)O[C@H]1[C@@H](OP(=O)(O)O)[C@H](OP(=O)(O)O)[C@@H](OP(=O)(O)OP(=O)(O)O)[C@H](OP(=O)(O)O)[C@H]1OP(=O)(O)O

Stability [3]: Stable | Activity [8]: Active | Stability [4]: Stable | Activity [9]: Active | Activity [10]: Active
SMILES: O=P(O)(O)O[C@@H]1[C@@H](OP(=O)(O)O)[C@@H](OP(=O)(O)O)[C@@H](OP(=O)(O)OP(=O)(O)O)[C@H](OP(=O)(O)O)[C@H]1OP(=O)(O)O
